bIAP inhibitor: intestinal alkaline phosphatase (bovine) inhibition. inhibition, % at 20 µM. purified bovine IAP, CDP-star luminescence, 30 min. AID 1019. 190,000 tested, under 10 active;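 active = over 50% inhibition of intestinal alkaline phosphatase at 20 µM in the single-dose screen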
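Incubation: 30 min reaction at room temperature / Material: purified bovine intestinal alkaline phosphatase (IAP) enzyme / Input: enzyme at 1/65,000,000 dilution / Dosing: 20 µM single dose / Signal: CDP-star luminescence signal / Reagent: CDP-star chemiluminescent phosphatase substrate, 30 µM final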
hIAP block: blocks human intestinal alkaline phosphatase; purified IAP, CDP-Star luminescence, 30 min; inhibition, % at 10 µM; 330,000 compounds, 0.12% hits; AID 2544;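 active = inhibition reaching a set limit with compound at 10 µM in the primary screen, cut at about 35% in these data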;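 note: plate controls were DMSO wells with enzyme for no effect and no-enzyme buffer wells for full effect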
Target sequence (P09923 whole entry, looked up): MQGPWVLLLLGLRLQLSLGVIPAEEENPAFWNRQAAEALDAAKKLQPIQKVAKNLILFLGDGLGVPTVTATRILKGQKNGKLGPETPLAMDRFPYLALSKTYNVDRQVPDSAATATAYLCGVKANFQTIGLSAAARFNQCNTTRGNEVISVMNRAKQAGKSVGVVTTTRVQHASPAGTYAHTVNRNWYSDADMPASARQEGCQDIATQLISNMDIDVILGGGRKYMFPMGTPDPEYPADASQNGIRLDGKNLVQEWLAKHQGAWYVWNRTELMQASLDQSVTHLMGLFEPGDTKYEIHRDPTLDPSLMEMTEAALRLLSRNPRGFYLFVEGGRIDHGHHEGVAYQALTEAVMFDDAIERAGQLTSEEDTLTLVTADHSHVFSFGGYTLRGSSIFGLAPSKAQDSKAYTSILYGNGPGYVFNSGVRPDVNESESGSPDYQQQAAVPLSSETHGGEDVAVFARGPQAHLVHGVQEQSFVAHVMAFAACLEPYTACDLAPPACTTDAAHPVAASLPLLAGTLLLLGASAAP
mIAP activ: increases mouse intestinal alkaline phosphatase activity; activation factor at 10 µM; 330,000 compounds, 0.24% hits; muIAP, CDP-Star luminescence, 30 min; active compounds read high; 1 = vehicle-only enzyme signal, 0 = enzyme-free wells; AID 2805;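 active = activation factor of at least 2 at 20 µM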
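System: mouse IAP enzyme. Reagent: CDP-Star chemiluminescent phosphatase substrate. Benchmarks: DMSO wells, no-enzyme wells. Times: 30 min enzyme-substrate-compound incubation at room temperature. Detection: luminescence from enzymatic CDP-Star hydrolysis. Doses: test compounds delivered from DMSO solution.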
bIAP activator: intestinal alkaline phosphatase (bovine) activation; AID 1016; 200,000 compounds, 0.17% hits; purified bovine IAP, CDP-star luminescence, 30 min; active compounds read high; fold of DMSO-control signal, blank-subtracted; activation factor at 20 µM;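 active = activation factor of 2 or more at 20 µM, a signal rise over negative controls twice the positive control's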
hIAP activ: increases human intestinal alkaline phosphatase activity; purified human IAP, CDP-Star luminescence, 30 min; active compounds read high; 1 = vehicle-only enzyme, 0 = enzyme-free background; activation factor at 10 µM; 330,000 compounds, 0.16% hits; AID 2524;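 active = activation factor of the enzyme at least 2-fold when tested at 20 µM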
mIAP inh: mouse IAP inhibition; purified mouse IAP, CDP-Star luminescence, 30 min; inhibition, % at 10 µM; 330,000 compounds, 0.2% hits; AID 2806;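 active = inhibition of at least 40% at 10 µM in the primary screen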;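 note: plate controls were DMSO with enzyme for no effect and no enzyme wells for full effect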
* hit, by the source's call; i = inactive; . = not tested or not shown. Most compounds without a hit are left out; they make up all but 0.79% or so of the library.

SMILES | bIAP inhibitor | hIAP block | mIAP activ | bIAP activator | hIAP activ | mIAP inh
Cc1ccc(Cl)cc1-n1c(SCC(=O)NCCC2=CCCCC2)nc2n[nH]c(C)c2c1=N | . | -66 | 0.98 | . | 1.7 | 2
O=C(NCc1ccccc1)c1nc2c(nnn2Cc2cccc(Cl)c2)c(=O)[nH]1 | -116 | -26 | 1 | 2.2* | 1.3 | -1
CCOc1ccccc1NC(=O)COC(=O)/C=C/c1cccs1 | . | -24 | 1 | . | 1.2 | 0
CC(C)N1CC(O)=C(c2nc3ccccc3[nH]2)C1=N | -122 | -1 | 1.2 | 2.2* | 1 | -15
CCOC(=O)CCCCCC(=O)Nc1ccc2c(c1)CC(=O)N([C@@H](C)CO)C[C@@H](C)[C@@H](CN(C)C(=O)Nc1ccc(C(F)(F)F)cc1)O2 | . | 4 | 1.2 | . | 0.96 | -19
CSCCC(NC(=O)c1ccccc1Cl)C(=O)N1CCN(c2ccccn2)CC1 (stereo not given) | . | -25 | 0.92 | . | 1.3 | 8
C=C(C)Cn1c(=O)c2c(nc3n2CC(C)CN3Cc2ccccc2)n(C)c1=O (stereo not given) | . | -5 | 1 | . | 1 | -1
N#Cc1c(NCCN)nc(NCc2ccccc2)c2c1CCN(Cc1ccccc1)C2 | -195 | . | . | 3* | . | .
CCOC(=O)c1ccc(NC(=S)NCCC2=CCCCC2)cc1 | 2 | -12 | 2.6* | 1 | 1.1 | -162
C=C1CCN([C@@H](CC(C)C)C(=O)NCc2ccc(Cl)cc2)S(=O)(=O)c2ccccc21 | . | 12 | 0.54 | . | 0.88 | 46*
CN(C)Cc1ccccc1Sc1cccc2ccccc12 | -127 | . | . | 2.3* | . | .
Cc1ccc(NC(=O)NC2CCCc3ccccc32)cc1 (stereo not given) | . | 4 | 1.5 | . | 0.96 | -55
CC(=O)c1ccc(OCc2ccc(Oc3c(Cl)cccc3[N+](=O)[O-])cc2)cc1 | 9 | -204 | 0.9 | 0.9 | 3* | 10
C[C@H](CO)N1C[C@H](C)[C@@H](CN(C)C(=O)NC2CCCCC2)Oc2ccc(NC(=O)Nc3ccc(C(F)(F)F)cc3)cc2C1=O | . | -10 | 2.3* | . | 1.1 | -130
S=C(NCc1ccc(Cl)cc1Cl)Nc1ccccc1 | -18 | -11 | 2.4* | 1.2 | 1.1 | -135
COC(=O)C1CN(C(=O)COc2ccc(Cl)cc2C)c2ccccc2O1 (stereo not given) | . | -2 | 1 | . | 1 | -1
Cc1ccc2nc(Cc3ccc(N)cc3)[nH]c2c1 | -11 | -13 | 1.2 | 1.1 | 1.1 | -16
C[C@@H]1CN([C@H](C)CO)C(=O)Cc2cc(NC(=O)Nc3ccccc3)ccc2O[C@@H]1CN(C)Cc1ccc2c(c1)OCO2 | . | -9 | 2.1* | . | 1.1 | -113
Cc1ccc(-c2cc(C(=O)Nc3cc(C)ccc3C)[nH]n2)c(O)c1 | 9 | -49 | 0.96 | 0.9 | 1.5 | 4
COc1ccc(Cl)cc1NC(=S)NCCO | 0 | -7 | 0.96 | 1 | 1.1 | 4
CN(C)c1nc(NCc2ccccc2)nc(SCC(=O)Nc2ccccc2)n1 | 13 | 3 | 2* | 0.9 | 0.97 | -104
COc1cccc(CNC(=O)CCC2CCCN(C(=O)c3cc(C4CC4)[nH]n3)C2)c1 (stereo not given) | -123 | -32 | 1.1 | 2.2* | 1.3 | -10
C[C@H](CO)N1C[C@H](C)[C@@H](CN(C)S(C)(=O)=O)Oc2ccc(NC(=O)Nc3ccc(C(F)(F)F)cc3)cc2C1=O | . | -4 | 2.3* | . | 1 | -126
O=C(OCC#CCSc1nnc(-c2cccc3ccccc23)o1)c1cc2ccccc2o1 | . | 15 | 0.89 | . | 0.85 | 11
Cc1ccc(C(=O)CCC(=O)OC(C)C(=O)NC2CCCCC2C)cc1 (stereo not given) | . | 5 | 0.98 | . | 0.95 | 2
SMILES | bIAP inhibitor | hIAP block | mIAP activ | bIAP activator | hIAP activ | mIAP inh
FC(F)Sc1ccc(NC(=S)NC2CCCCC2)cc1 | 26 | -11 | 2.2* | 0.7 | 1.1 | -123
N#Cc1ccc(NC(=O)Nc2ccc(Cl)cc2)cc1 | 14 | 5 | 2.2* | 0.9 | 0.95 | -118
Cc1nnc(SCC(=O)N2CCN(c3ccccc3F)CC2)n1C1CC1 | . | -8 | 0.95 | . | 1.1 | 5
Cc1ccc(S(=O)(=O)Nc2ccc3nc(-c4cccn4C)[nH]c3c2)cc1 | 19 | 6 | 1 | 0.8 | 0.94 | -2
Cc1ccc(C(=O)OCC(=O)c2c[nH]c3ccccc23)cc1S(=O)(=O)N1CCOCC1 | . | -13 | 1.1 | . | 1.1 | -8
CCOC(=O)c1cccc(C2=CC(=O)C[C@H](c3ccc(OC)cc3)C2)c1 | . | -4 | 0.87 | . | 1 | 13
Cc1ccc(NC(=O)CCNC(=O)c2ccc(Br)cc2)cc1S(=O)(=O)N1CCCCCC1 | . | 5 | 0.96 | . | 0.95 | 4
O=C(NCCN1CCCCC1)Nc1ccc(F)c(Cl)c1 | 10 | 10 | 1.1 | 0.9 | 0.9 | -14
Cc1csc(NC(=O)Nc2cccc(Cl)c2)n1 | -123 | -16 | 1.2 | 2.2* | 1.2 | -18
N=C1/C(=C\c2ccc(-c3cccc(C(=O)O)c3)o2)C(=O)N=C2SC=C(c3ccccc3)N12 | . | 28 | 0.6 | . | 0.72 | 40
Cc1nc2c3ccccc3nc(NNC(=O)CCC(=O)N3CCN(c4ccc(F)cc4)CC3)n2n1 | . | 22 | 0.94 | . | 0.78 | 6
CC(C)CNC(=S)NC1CC2CCCC(C1)N2Cc1cccs1 (stereo not given) | -14 | 1 | 2.6* | 1.1 | 0.99 | -163
COc1cccc(N2C(=NC(=O)C3CCCO3)SC3CS(=O)(=O)CC32)c1 (stereo not given) | . | -5 | 0.97 | . | 1 | 3
COc1ccc(-c2nc(-c3ccccn3)no2)cc1 | 11 | -8 | 0.94 | 0.9 | 1.1 | 6
CCOc1ccccc1NC(=O)COC(=O)c1nc2nccc(C)n2n1 | . | -13 | 0.93 | . | 1.1 | 7
Cc1ccc(C(C)NC(=S)NCc2ccc(F)cc2)c(C)c1 (stereo not given) | . | -36 | 2.1* | . | 1.4 | -114
CC1CCCC(NC(=S)Nc2cccc(S(=O)(=O)N(C)C)c2)C1C (stereo not given) | 4 | -23 | 4.9* | 1 | 1.2 | -392
COc1ccc(CN(C)CC(=O)NCC(=O)Nc2c(C)cccc2C)cc1 | . | 9 | 1.1 | . | 0.91 | -12
O=c1c(O[C@H]2O[C@@H](CO)[C@H](O)[C@@H](O)[C@@H]2O)c(-c2ccc(O)cc2)oc2cc(O)cc(O)c12 | . | 2 | 1 | . | 0.98 | -3
O=[N+]([O-])c1c(NCCCO)cc(SCc2ccco2)c2nonc12 | 5 | -8 | 0.46 | 0.9 | 1.1 | 54*
O=S(=O)(Nc1cc(Sc2ncn[nH]2)c(O)c2ccccc12)c1ccccc1 | 2 | -8 | 0.93 | 1 | 1.1 | 7
CC(C)(C)c1ccc(/C=N/NC(=S)Nc2cccnc2)cc1 | -3 | -3 | 1 | 1 | 1 | -1
CCOc1ccc(C(C)NC(=S)NC2CCCCC2)cc1 (stereo not given) | 16 | -23 | 1.8 | 0.8 | 1.2 | -76
CC(C)(C)c1ccc(OCCNC(=S)Nc2ccccc2)cc1 | 8 | 2 | 2.4* | 0.9 | 0.98 | -136
